PMC4511165 (Biochemistry, 2015)
Entries after “also recorded” stand apart in the source; their conditions may differ.

Columns and labels:
MMP-8 [1] = molecular target: T1, MMP-8 (Homo sapiens, UniProt P22894); test: HPLC-monitored hydrolysis of peptomeric THPs by MMP-8; format: biochemical; details: room temperature, 24 h; MALDI-TOF MS / HPLC of products
In short: (§1)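 Full-length human enzymes were activated with 1 mM […] for 60 min at 37 °C, then diluted to 100 nM in ice-cold TSB*Zn (Tris, NaCl, CaCl2, ZnCl2, Brij-35, pH 7.5). Substrates were pre-equilibrated in TSB at 4 °C for 24 h. Reactions used 20 nM enzyme at 1:1000 enzyme:substrate for 24 h at room temperature (some also at 37 °C). Reactions were quenched with 50 mM EDTA; triplicate RP-HPLC peak integration at 220 nm, with MALDI-TOF identifying products.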

MMP-13 [2] = molecular target: T2, MMP-13 (Homo sapiens, UniProt P45452); test: HPLC-monitored hydrolysis of peptomeric THPs by MMP-13; format: biochemical; details: 24 h; for cleavage site, MMP-13: room temperature, MALDI-TOF MS / HPLC of products
In short: as §1

[3] = molecular target: T3, MMP-14/MT1-MMP (ectodomain, soluble MT1-MMP) (Homo sapiens, UniProt P50281); test: HPLC-monitored hydrolysis of peptomeric THPs by MT1-MMP; format: biochemical; details: room temperature, 24 h; MALDI-TOF MS / HPLC of products
In short: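 Soluble ectodomain was activated with 0.1 equiv trypsin-3 for 1 h at 37 °C. Trypsin was quenched with 100 equiv AEBSF for 15 min at room temperature, then the enzyme was diluted in cold TSB*Zn (pH 7.5). Substrates were pre-equilibrated in TSB at 4 °C for 24 h. Reactions used 20 nM enzyme at 1:1000 enzyme:substrate for 24 h at room temperature (some also at 37 °C). Reactions were quenched with 50 mM EDTA; triplicate RP-HPLC integration at 220 nm, MALDI-TOF for products.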

MMP-1 [4] = molecular target: T4, MMP-1 (Homo sapiens, UniProt P03956); test: HPLC-monitored hydrolysis of peptomeric THPs by MMP-1; format: biochemical; details: room temperature, 24 h; MALDI-TOF MS / HPLC of products
T4 sequence (P03956 100-469): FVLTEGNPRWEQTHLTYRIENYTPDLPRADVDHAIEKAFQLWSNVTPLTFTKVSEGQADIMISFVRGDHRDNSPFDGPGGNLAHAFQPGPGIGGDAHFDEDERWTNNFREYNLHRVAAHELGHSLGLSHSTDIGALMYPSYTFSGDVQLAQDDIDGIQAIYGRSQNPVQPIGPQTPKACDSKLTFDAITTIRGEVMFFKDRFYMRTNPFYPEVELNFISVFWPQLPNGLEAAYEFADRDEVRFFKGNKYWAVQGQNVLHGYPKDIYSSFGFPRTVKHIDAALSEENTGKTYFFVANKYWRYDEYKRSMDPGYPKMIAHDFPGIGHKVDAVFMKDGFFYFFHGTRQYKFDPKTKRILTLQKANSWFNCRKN
In short: as §1

CD thermal transition = format: physicochemical; details: decrease relative to α1(I)772–786 THP
MMP-1 [5] = molecular target: T4, MMP-1; test: Hydrolysis of fluorogenic; format: biochemical; details: 30 °C; for hydrolysis of fluorogenic peptomer by MMP-1: FRET kinetic assay, TSB*Zn buffer
In short: (§2)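 Enzymes were activated with 1 mM […] at 37 °C for 60 min and diluted in TSB*Zn. The Mca/Dnp substrate was equilibrated in TSB at 4 °C for 24 h and quantified at 363 nm (εDnp 15900 M−1 cm−1). Twelve 1:1 dilutions were made from a 100 µM stock, and enzyme was added from a 100 nM 20× stock. Fluorescence was read every 8 s for 600 s at 30 °C, with a final read at 24 h. The 25 µM sample was analysed by HPLC for % cleavage; triplicate.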

MMP-8 [6] = molecular target: T1, MMP-8; test: Hydrolysis of fluorogenic; format: biochemical; details: 30 °C; for hydrolysis of fluorogenic peptomer by MMP-8: FRET kinetic assay, TSB*Zn buffer
In short: as §2

MMP-13 [7] = molecular target: T2, MMP-13; test: Hydrolysis of fluorogenic; format: biochemical
In short: as §2

[8] = molecular target: T3, MMP-14/MT1-MMP (ectodomain, soluble MT1-MMP); test: Hydrolysis of fluorogenic; format: biochemical
In short: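 Soluble ectodomain was activated with 0.1 equiv trypsin-3 for 1 h at 37 °C, quenched with AEBSF and diluted in TSB*Zn. The Mca/Dnp substrate was equilibrated in TSB at 4 °C for 24 h and quantified at 363 nm. Twelve 1:1 dilutions were made from a 100 µM stock, and enzyme was added from a 100 nM 20× stock. Fluorescence was read every 8 s for 600 s at 30 °C, with a final read at 24 h. The 25 µM sample was analysed by HPLC for % cleavage; triplicate.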

MMP-3 = MMP-3 (Homo sapiens, UniProt P08254); test: Hydrolysis of Ac-pfTHP-1 by noncollagenolytic MMP-3; format: biochemical; details: data not shown
Sequence of MMP-3 (P08254 100-477, species assumed): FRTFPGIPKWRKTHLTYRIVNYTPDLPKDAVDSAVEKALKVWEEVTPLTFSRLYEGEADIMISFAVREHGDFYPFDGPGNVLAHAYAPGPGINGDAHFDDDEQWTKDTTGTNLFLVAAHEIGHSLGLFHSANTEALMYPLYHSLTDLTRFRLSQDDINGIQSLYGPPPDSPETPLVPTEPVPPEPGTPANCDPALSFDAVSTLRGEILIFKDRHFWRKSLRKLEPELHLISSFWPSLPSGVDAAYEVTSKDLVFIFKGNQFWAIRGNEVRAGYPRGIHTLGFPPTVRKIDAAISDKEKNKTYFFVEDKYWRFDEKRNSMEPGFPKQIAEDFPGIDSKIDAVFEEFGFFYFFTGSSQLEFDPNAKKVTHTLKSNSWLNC

MMP-1 [9] = molecular target: T4, MMP-1; test: Inhibition of MMP-1 by non-cleaved peptomers; format: biochemical; details: MS-1 up to 200 µM; concentration for MS-2 not given; data not shown
MMP-8 [10] = molecular target: T1, MMP-8; test: Inhibition of MMP-8 by non-cleaved peptomers; format: biochemical; details: MS-1 up to 200 µM; concentration for MS-2 not given; data not shown
MMP-13 [11] = molecular target: T2, MMP-13; test: Inhibition of MMP-13 by non-cleaved peptomers; format: biochemical; details: MS-1 up to 200 µM; concentration for MS-2 not given; data not shown
MMP-14/MT1-MMP = MMP-14/MT1-MMP (Homo sapiens, UniProt P50281); test: Inhibition of MT1-MMP by non-cleaved peptomers; format: biochemical; details: MS-1 up to 200 µM; concentration for MS-2 not given; data not shown
[12] = RP-HPLC, 25 µM peptomer, 24 h, data not shown
[13] = RP-HPLC, 25 µM peptomer, 30 °C, 24 h, data not shown

T1 sequence (P22894 101-467): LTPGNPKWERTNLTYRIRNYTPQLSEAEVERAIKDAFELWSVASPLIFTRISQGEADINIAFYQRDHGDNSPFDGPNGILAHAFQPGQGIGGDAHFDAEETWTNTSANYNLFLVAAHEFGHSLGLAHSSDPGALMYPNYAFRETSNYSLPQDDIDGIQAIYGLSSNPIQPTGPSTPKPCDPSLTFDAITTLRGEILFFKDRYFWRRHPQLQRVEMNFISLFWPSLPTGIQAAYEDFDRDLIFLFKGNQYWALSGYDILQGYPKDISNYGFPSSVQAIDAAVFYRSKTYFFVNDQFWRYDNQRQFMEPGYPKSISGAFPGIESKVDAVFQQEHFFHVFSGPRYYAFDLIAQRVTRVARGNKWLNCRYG

Substance | cleavage site, MMP-8 (MMP-8 [1]) | cleavage site, MMP-13 (MMP-13 [2]) | cleavage site, MT1-MMP [3] | cleavage site, MMP-1 (MMP-1 [4]) | Tm lower than that of parent THP by (CD thermal transition) [°C] | other results
(GPO)4GPQGWAGQRGVVG-NLeu-O(GPO)4-NH2 [MS-10] | Gly775-Trp776 bond | Gly775-Trp776 bond | Gly775-Trp776 bond; also recorded: occurring at several bonds |  |  | 
(GPO)4GPQGIAGQRGVVG-NLeu-O(GPO)4-NH2 [MS-7] | Gly775–Ile776 bond | Gly775–Ile776 bond | Gly775–Ile776 bond | Gly775–Ile776 bond |  | difference in MMP-13 hydrolysis versus parent THP (MMP-13 [2]; 37 °C, RP-HPLC, peptomer better substrate than parent THP): 2 fold
(GPO)4G-Sar-QGIAGQRGVVGLO(GPO)4-NH2 [MS-4] |  |  |  |  | 4 | 
(GPO)4GPQ-Sar-IAGQRGVVG-NLeu-GLO(GPO)4- NH2 [MS-9] | between Sar775 and Ile776 | between Sar775 and Ile776 | between Sar775 and Ile776 | between Sar775 and Ile776 | 13.5 | 
(GPO)4GP-Lys(Mca)-G-Sar-AGQRGV-Lys(Dnp)-G- NLeu-O(GPO)4-NH2 [pfTHP-1] |  |  |  |  |  | hydrolysis of fluorogenic peptomer by MMP-1 (MMP-1 [5]): unable to hydrolyze; hydrolysis of fluorogenic peptomer by MMP-8 (MMP-8 [6]): unable to hydrolyze; cleavage site of fluorogenic peptomer, MMP-13 (MMP-13 [7]): between Gly778 and Gln779; cleavage sites of fluorogenic peptomer, MT1-MMP [8]: Gly781–Val782 and Arg780–Gly781 bonds
(GPO)4GPQ-Sar-IAGQRGVVGLO(GPO)4-NH2 [MS-3] | between Sar775 and Ile776 | between Sar775 and Ile776 | between Sar775 and Ile776 | between Sar775 and Ile776 | 20 | 
Ac-(GPO)4-GP-Lys(Mca)-G-Sar-AGQRGV-Lys(Dnp) G-NLeu-O(GPO)4-NH2 [Ac-pfTHP-1] |  |  |  |  |  | hydrolysis of fluorogenic peptomer by MMP-1 (MMP-1 [5]): unable to hydrolyze; hydrolysis by MMP-1 (MMP-1 [5]; [12]): < 1%; hydrolysis of fluorogenic peptomer by MMP-8 (MMP-8 [6]): unable to hydrolyze; hydrolysis by MMP-8 (MMP-8 [6]; [12]): < 2%; hydrolysis by MMP-13 (MMP-13 [7]; [13]): 65%; cleavage site of fluorogenic peptomer, MMP-13 (MMP-13 [7]): between Gly778 and Gln779; hydrolysis by MT1-MMP [8, 13]: 22%; cleavage sites of fluorogenic peptomer, MT1-MMP [8]: Gly781–Val782 and Arg780–Gly781 bonds; hydrolysis by MMP-3 (MMP-3): not able to hydrolyze
(GPO)4-GPQG-NIle-AGQRGVVGLO(GPO)4-NH2 [MS-1] |  |  |  |  |  | inhibition of MMP-1 (MMP-1 [9]): No inhibition; inhibition of MMP-8 (MMP-8 [10]): No inhibition; inhibition of MMP-13 (MMP-13 [11]): No inhibition; inhibition of MT1-MMP (MMP-14/MT1-MMP): No inhibition
